Experimental data: ChEMBL document CHEMBL4038310, “Scaffold Hopping and Optimization of Maleimide Based Porcupine Inhibitors” (J Med Chem, 2017)
Values after ≈ are worked out from the molar mass of the structure shown.

Experiments:
[1] = Thermodynamic solubility of compound at pH 7.4; assay type: physicochemical; details: buffer, read-out: Therm_solubility
[2] = Thermodynamic solubility of compound at pH 4; assay type: physicochemical; details: buffer, read-out: Therm_solubility
[3] = Tmax in CD1 mouse at 5 mg/kg administered as single dose via oral gavage after 24 hrs by LC/MS analysis; assay type: ADME, organism-based; details: in vivo
Procedure, shortened: (§1)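 Female CD-1 mice, 6-8 weeks, 26 ± 3 g; single oral gavage dose of 5 mg/kg; three mice per time point. Sampling by cardiac puncture after CO2 euthanasia at pre-dose and from 5 or 10 min up to 24 h into K3EDTA. Plasma was extracted with acetonitrile/formic acid, carbamazepine internal standard, and analysed by LC-MS/MS (ESI+, MRM). Parameters were derived non-compartmentally.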

[4] = Cmax in CD1 mouse at 5 mg/kg administered as single dose via oral gavage after 24 hrs by LC/MS analysis; assay type: ADME, organism-based; parameters: dose 5 mg/kg, route oral; details: in vivo; procedure, shortened: as §1
[5] = AUC in Sprague-Dawley rat at 10 mg/kg, po; assay type: ADME, organism-based; details: in vivo
Procedure, shortened: (§2)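 Male Sprague Dawley rats received a single oral dose of 10 mg/kg. A plasma concentration-time profile was obtained, and PK parameters were calculated by the non-compartmental method.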

Mus musculus = test: Bioavailability in CD1 mouse at 1 mg/kg, iv administered as single dose after 24 hrs by LC/MS analysis; assay type: ADME, organism-based; details: in vivo
Procedure, shortened: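 Female CD-1 mice received a single 1 mg/kg tail-vein dose, with three mice per time point and plasma sampled up to 24 h. Quantitation was by LC-MS/MS against standards in blank mouse plasma. Absolute oral F = (AUC0-inf po/AUC0-inf iv) × (dose iv/dose po) × 100, using the 5 mg/kg oral gavage arm.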

[6] = Cmax in Sprague-Dawley rat at 10 mg/kg, po; assay type: ADME, organism-based; parameters: dose 10 mg/kg, route oral; details: in vivo; procedure, shortened: as §2
[7] = Bioavailability in Sprague-Dawley rat plasma at 2 mg/kg, iv; assay type: ADME, organism-based
Procedure, shortened: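 Male Sprague Dawley rats were given a 2 mg/kg intravenous dose and compared with a 10 mg/kg oral dose. Absolute F = (AUC0-inf po/AUC0-inf iv) × (dose iv/dose po) × 100.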

| SMILES | solubility thermodynamic [1] | solubility thermodynamic [2] | Tmax [3] | Cmax [4] | other results |
| --- | --- | --- | --- | --- | --- |
| CN1C(=O)c2cccc(CC(=O)Nc3ccc(-c4nccs4)cc3)c2C1=O | 0.42 µg/mL (≈ 1.11 µM) | – | – | – | – |
| Cc1ccc(-c2ccc(NC(=O)CN3CCCC4=C3C(=O)N(C)C4=O)nn2)cn1 | 35.5 µg/mL (≈ 90.5 µM) | > 194 µg/mL | 10.2 min | 1050 ng/mL | – |
| CN1C(=O)C2=C(C1=O)N(CC(=O)Nc1ccc(-c3ccccc3)nn1)CCC2 | 3.34 µg/mL (≈ 8.85 µM) | – | – | – | – |
| O=C(CN1CCCC2=C1C(=O)N(C1CC1)C2=O)Nc1ccc(-c2cccnc2)nn1 | 60 µg/mL (≈ 148 µM) | 141 µg/mL (≈ 349 µM) | 30 min | 4030 ng/mL | AUC [5]: 81200 ng·h/mL; F (Mus musculus): 100%; Cmax [6]: 17300 ng/mL; bioavailability [7]: 81% |
| O=C(CN1CCCC2=C1C(=O)N(C1CC1)C2=O)Nc1ccc(-c2cncc(F)c2)nn1 | 14.9 µg/mL (≈ 35.3 µM) | 13.8 µg/mL (≈ 32.7 µM) | 30 min | 3290 ng/mL | – |

Continued, in another order:

| solubility thermodynamic [1] | solubility thermodynamic [2] | Tmax [3] | Cmax [4] | SMILES | other results |
| --- | --- | --- | --- | --- | --- |
| 41 µg/mL (≈ 103 µM) | 82 µg/mL (≈ 207 µM) | 120 min | 845 ng/mL | CN1C(=O)C2=C(C1=O)N(CC(=O)Nc1ccc(-c3cncc(F)c3)nn1)CCC2 | – |
| 2.1 µg/mL (≈ 5.59 µM) | – | – | – | CN1C(=O)C2=C(C1=O)N(CC(=O)Nc1ccc(-c3ccccc3)cc1)CCC2 | – |
| 0.75 µg/mL (≈ 1.99 µM) | – | – | – | CN1C(=O)C2=C(C1=O)N(CC(=O)Nc1ccc(-c3ccccc3)nc1)CCC2 | – |
| 1.26 to 1.3 µg/mL (≈ 3.29 to 3.4 µM) | 1.1 µg/mL (≈ 2.88 µM) | – | – | CN1C(=O)C2=C(C1=O)N(CC(=O)Nc1ccc(-c3nccs3)cc1)CCC2 | – |
| 13 µg/mL (≈ 34.6 µM) | – | – | – | CN1C(=O)C2=C(C1=O)N(CC(=O)Nc1ccc(-c3cccnc3)nc1)CCC2 | – |
| 0.24 µg/mL (≈ 0.638 µM) | – | – | – | CN1C(=O)C2=C(C1=O)N(CC(=O)Nc1ccc(-c3ccccc3)cn1)CCC2 | – |
| 11.1 µg/mL (≈ 26.5 µM) | > 41 µg/mL | 30 min | 1190 ng/mL | Cc1ccc(-c2ccc(NC(=O)CN3CCCC4=C3C(=O)N(C3CC3)C4=O)nn2)cn1 | – |
| 9.5 µg/mL (≈ 25.1 µM) | 13.9 µg/mL (≈ 36.7 µM) | 120 min | 759 ng/mL | CN1C(=O)C2=C(C1=O)N(CC(=O)Nc1ccc(-c3cccnc3)nn1)CCC2 | – |
